Experimental data taken from ChEMBL document CHEMBL1138476 (J Med Chem, 2009).
In brackets after ≈: the same amount, converted by molar mass.

Columns and labels:
[1] = Plasma concentration in dog at 0.3 mg/kg after intravenous infusion for 30 mins; type: ADME, organism-based, Canis lupus familiaris; parameters: dose 0.3 mg/kg, route intravenous
[2] = Plasma concentration in dog at 3 mg/kg after […]; type: ADME, organism-based, Canis lupus familiaris; parameters: dose 3 mg/kg, route intravenous; conditions: iv
[3] = tested on: Rattus norvegicus; experiment: Effect on acute renal function in rat assessed as change in urine sodium level per 100 gm body weight at 30 mg/kg, po (RVb= 49.9+/-3.1 mg/dl); type: functional
[4] = tested on: Canis familiaris; experiment: Effect on respiratory function in spontaneously breathing mongrel dog assessed as change in respiration rate at 5 mg/kg after intravenous infusion for 6 mins (RVb= -8.3+/-8.3 %); type: functional, Canis lupus familiaris
[5] = tested on: Canis familiaris; experiment: Effect on respiratory function in spontaneously breathing mongrel dog assessed as change in pulmonary compliance at 5 mg/kg after intravenous infusion for 30 mins (RVb= -2.8+/-4.0 %); type: functional, Canis lupus familiaris
[6] = tested on: Canis familiaris; experiment: Effect on respiratory function in spontaneously breathing mongrel dog assessed as change in mean arterial pressure at 5 mg/kg after intravenous infusion for 15 mins (RVb= 2.1+/-1.5 %); type: functional, Canis lupus familiaris, Artery
[7] = Plasma concentration in spontaneously breathing dog at 5 mg/kg, iv after 6 mins; type: ADME, organism-based, Canis lupus familiaris; parameters: dose 5 mg/kg, route intravenous
Summary of the method: (§1)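 Spontaneously breathing, barbiturate-anesthetized mongrel dogs (n = 4) infused iv at 5.0 mg/kg over 6 min. Total pooled plasma concentrations taken at 6, 15, 30 and 60 min.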

[8] = Plasma concentration in spontaneously breathing dog at 5 mg/kg, iv after 60 mins; type: ADME, organism-based, Canis lupus familiaris; parameters: dose 5 mg/kg, route intravenous; summary of the method: as §1
[9] = tested on: Rattus norvegicus; experiment: Effect on acute renal function in rat assessed as change in urine chloride level per 100 gm body weight at 30 mg/kg, po (RVb= 95.3+/-11.6 mg/dl); type: functional
[10] = Solubility in 0.01 N HCl at pH 2.5; type: physicochemical
[11] = tested on: Rattus norvegicus; experiment: Toxicity in rat assessed as total distance traveled at 1 mg/kg, po after 1 hr by spontaneous locomotor test; type: organism-based; parameters: dose 1 mg/kg, route oral; conditions: in vivo
Summary of the method: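 Spontaneous locomotor activity in rats dosed po in 0.25% Methocel 1 h pretest; doses up to 100 mg/kg. Compared with the vehicle (zero dose) group, mean ± SEM, N = rats.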

[12] = tested on: Rattus norvegicus; experiment: Toxicity in rat assessed as total distance traveled at 30 mg/kg, po after 1 hr by spontaneous locomotor test; type: functional
Summary of the method: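 Rat spontaneous locomotor activity test with oral dosing in 0.25% Methocel 1 h before testing, at doses up to 100 mg/kg. Values are mean ± SEM, with N rats per group, compared with the vehicle (zero-dose) group.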

[13] = Volume of distribution at steady state in chimpanzee at 0.5 mg/kg, iv; type: ADME, organism-based, Pan troglodytes; parameters: dose 0.5 mg/kg, route intravenous; conditions: in vivo, read-out: Vdss
Summary of the method: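 Single chimpanzee given 0.5 mg/kg iv over 10 min (0.2 mL/kg) in 10% DMAC, 70% propylene glycol and deionized water. EDTA blood taken predose, at 6, 15 and 30 min, and at 2 to 96 h.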

[14] = Elimination half life in chimpanzee at 0.5 mg/kg, iv; type: ADME, organism-based, Pan troglodytes; parameters: dose 0.5 mg/kg, route intravenous; conditions: in vivo, read-out: beta t1/2 (converted)
Summary of the method: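 One chimpanzee received 0.5 mg/kg iv over 10 min (0.2 mL/kg) in 10% DMAC, 70% propylene glycol and deionized water. Blood was drawn into EDTA predose and at 6, 15, 30 min and 2, 4, 6, 9, 12, 24, 36, 48, 72 and 96 h.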

- concentration at 0.5 h [1]: 150 nM
- concentration at 0.5 h [2]: 1290 nM
- concentration at 0.1 h [7]: 1790 nM
- concentration at 1 h [8]: 229 nM
- solubility [10]: 16.3 mg/mL (≈ 47.9 mM)
- Vd [13]: 4.2 L/kg
- half-life [14]: 30 h
Structure (SMILES): CC[C@@H](C)Nc1nc(C)nc2c(-c3ccc(OC)nc3C)c(C)nn12 [PEXACERFONT]
- Activity [3]: 58.4 mg/dL
- Activity [4]: 37.5%
- Activity [5]: -22.3%
- Activity [6]: 1.2%
- Activity [9]: 80 mmol/L
- Activity [11]: 4106 cm
- Activity [12]: 4846 cm
